Calls of active or inactive are those of the source. No cut-off for these calls is given here.
Tests used:
[1] = system: HeLa; assay: Cytotoxicity against human HeLa cells after 72 hrs by trypan blue assay; type: functional, cell-based
In short: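 HeLa cells kept in Ham's F-12 with 10% heat-inactivated FCS plus antibiotics, 37 °C, 5% CO2. 4×10^4 cells/well seeded, 24 h, medium renewed, then a range of concentrations added for 72 h. Viability by trypan blue; IC50 is the concentration giving 50% fewer cells than control.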

[2] = system: HL-60; assay: Cytotoxicity against human HL60 cells after 72 hrs by trypan blue assay; type: functional, cell-based; details: HL-60, 72 h
In short: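 HL-60 cells kept in RPMI 1640 with 15% heat-inactivated FCS plus antibiotics, 37 °C, 5% CO2. 4×10^4 cells/well seeded, 24 h, then a range of concentrations added to complete medium for 72 h. Cell number counted by trypan blue; IC50 is the concentration giving 50% fewer cells than control cultures.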

[3] = system: Salmonidae; assay: Binding affinity to Salmon testes DNA assessed as drug-DNA complex formation by linear flow dichroism method
In short: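 Salmon testes DNA at 1.6×10^-3 M in ETN buffer (10 mM Tris, 10 mM NaCl, 1 mM EDTA, pH 7). DNA concentration set from extinction coefficient 6600 M(p)-1 cm-1 at 260 nm. Linear dichroism spectra recorded at 25 °C at [drug]/[DNA] = 0.00 and 0.08.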

[4] = system: HeLa; assay: Induction of apoptosis in human HeLa cells assessed as late stage apoptotic cell count at 50 uM treated for 24 hrs before Annexin-V-FITC PI staining by flow cytometry; type: functional
In short: (§1)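 Near-confluent HeLa cells exposed to 50 μM agent for 0, 24 or 48 h at 37 °C. About 5×10^5 cells in binding buffer (10 mM Hepes pH 7.5, 140 mM NaCl, 2.5 mM CaCl2) stained with 1 μg/ml Annexin V-FITC and 1 μg/ml PI, 10 min at room temperature in the dark. Flow cytometry; mean of three independent experiments.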

[5] = system: HeLa; assay: Induction of apoptosis in human HeLa cells assessed as non apoptotic cell count at 50 uM using Annexin-V-FITC PI stain by flow cytometry; type: functional; in short: as §1
[6] = system: HeLa; assay: Induction of mitochondrial membrane depolarization in human HeLa cells at 50 uM after 24 hrs by FL2 staining; type: functional
In short: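 Near-confluent HeLa cells given 50 μM agent in DMSO for 24 h at 37 °C; JC-1 added at […] final for the last 10 min. Positive control 20 μM H2O2 for 24 h. After cold PBS wash, flow cytometry with 488 nm excitation; monomers at 530 nm, aggregates (FL2) at 585/650 nm. At least 10,000 events; one of four experiments.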

[7] = species on record: Rattus norvegicus; assay: Effect on mitochondrial swelling in rat liver mitochondria assessed as complete collapse of electrical membrane potential at 50 uM in presence of bongkrekic acid; type: functional
[8] = species on record: Rattus norvegicus; assay: Decrease in mitochondrial sulfydryl groups in rat liver mitochondria at 50 uM in presence of Ca2+; type: functional
In short: (§2)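 Rat liver mitochondria (1 mg protein/mL) at 20 °C in 250 mM sucrose, 10 mM Hepes pH 7.4, 5 mM succinate, 1.25 μM rotenone with 30 μM Ca2+ unless omitted. Agent 50 μM; DTE 2 mM where present. Protein thiol oxidation measured; mean ± SD of four independent experiments.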

[9] = species on record: Rattus norvegicus; assay: Decrease in mitochondrial sulfydryl groups in rat liver mitochondria at 50 uM in presence of DTE; type: functional; in short: as §2
[10] = system: HeLa; assay: Induction of apoptosis in human HeLa cells assessed as dead cell count at 50 uM treated for 24 hrs before Annexin-V-FITC PI staining by flow cytometry; type: functional
[11] = species on record: Rattus norvegicus; assay: Decrease in mitochondrial sulfydryl groups in rat liver mitochondria at 50 uM; type: functional; design: scale not given: the % may be the effect or the level left; in short: as §2
[12] = system: HeLa; assay: Induction of apoptosis in human HeLa cells assessed as dead cell count at 50 uM using Annexin-V-FITC PI stain by flow cytometry; type: functional
[13] = species on record: Rattus norvegicus; assay: Increase in hydrogen peroxide production in rat liver mitochondria assessed per mg of protein at 50 uM; type: functional
In short: (§3)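 Rat liver mitochondria, 1 mg protein/mL, 20 °C, standard succinate/rotenone medium pH 7.4 with 30 μM Ca2+ unless omitted. Agent 50 μM. H2O2 measured fluorometrically by the scopoletin method, expressed per mg protein; mean ± SD of four independent experiments.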

[14] = system: HeLa; assay: Induction of apoptosis in human HeLa cells assessed as dead cell count at 50 uM treated for 48 hrs before Annexin-V-FITC PI staining by flow cytometry; type: functional
[15] = species on record: Rattus norvegicus; assay: Induction of cytochrome c release in rat liver mitochondria at 50 uM by Western blotting in presence of Ca2+; type: functional
In short: (§4)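 Rat liver mitochondria (1 mg protein/mL) incubated 15 min at 20 °C in standard medium with 30 μM Ca2+ unless omitted. Agent 50 μM, CsA 1 μM. Supernatant after 13,000 g, 10 min, 4 °C, concentrated and run on SDS-PAGE (15% for cyt c, 10% for AIF). Western blot with anti-cyt c and anti-AIF antibodies.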

[16] = system: HeLa; assay: Induction of apoptosis in human HeLa cells assessed as early stage apoptotic cell count at 50 uM treated for 24 hrs before Annexin-V-FITC PI staining by flow cytometry; type: functional; in short: as §1
[17] = species on record: Rattus norvegicus; assay: Induction of cytochrome c release in rat liver mitochondria at 50 uM by Western blotting in presence of cyclosporin A; type: functional; in short: as §4
[18] = system: HeLa; assay: Induction of apoptosis in human HeLa cells assessed as early stage apoptotic cell count at 50 uM treated for 48 hrs before Annexin-V-FITC PI staining by flow cytometry; type: functional; in short: as §1
[19] = species on record: Rattus norvegicus; assay: Effect on mitochondrial swelling in rat liver mitochondria assessed as complete collapse of electrical membrane potential at 50 uM in presence of cyclosporin A; type: functional
[20] = system: HeLa; assay: Induction of DNA fragmentation in human HeLa cells at 100 uM after 24 hrs; type: functional, cell-based
In short: (§5)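 HeLa cells (5×10^5) grown 24 h at 37 °C, optionally pretreated 30 min at 37 °C with 5 μM CsA. Medium renewed, agent added at 100 μM for 24 h. Extracted DNA in TE buffer run on 0.8% agarose gel in TBE, pH 8.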

[21] = system: HeLa; assay: Induction of DNA fragmentation in human HeLa cells at 100 uM after 24 hrs in presence of cyclosporin A; type: functional, cell-based; in short: as §5
[22] = species on record: Rattus norvegicus; assay: Induction of apoptosis inducing factor release in rat liver mitochondria at 50 uM by Western blotting in presence of Ca2+; type: functional; in short: as §4
[23] = system: HeLa; assay: Cytotoxicity against human HeLa cells assessed as viable cells at 6 uM after 72 hrs by trypan blue assay in presence of cyclosporin A; type: functional; details: read-out: Activity
In short: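 HeLa cells seeded, after 24 h pretreated 30 min with 2 μM CsA. Medium renewed, 6 μM agent added, 72 h. Viable cells counted by trypan blue and expressed as percent of control culture cell number.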

[24] = species on record: Rattus norvegicus; assay: Effect on mitochondrial swelling in rat liver mitochondria assessed as complete collapse of electrical membrane potential at 50 uM in presence of N-ethylmaleimide; type: functional
[25] = species on record: Rattus norvegicus; assay: Effect on mitochondrial swelling in rat liver mitochondria assessed as complete collapse of electrical membrane potential at 50 uM in presence of Ca2+; type: functional
[26] = system: HeLa; assay: Induction of apoptosis in human HeLa cells assessed as non apoptotic cell count at 50 uM treated for 48 hrs before Annexin-V-FITC PI staining by flow cytometry; type: functional; in short: as §1
[27] = species on record: Rattus norvegicus; assay: Effect on mitochondrial swelling in rat liver mitochondria assessed as complete collapse of electrical membrane potential at 50 uM in presence of ADP; type: functional
[28] = species on record: Rattus norvegicus; assay: Induction of apoptosis inducing factor release in rat liver mitochondria at 50 uM by Western blotting in presence of cyclosporin A; type: functional; in short: as §4
[29] = species on record: Rattus norvegicus; assay: Increase in hydrogen peroxide production in rat liver mitochondria assessed per mg of protein at 50 uM in presence of CA2+; type: functional; in short: as §3
[30] = system: HeLa; assay: Induction of apoptosis in human HeLa cells assessed as late stage apoptotic cell count at 50 uM using Annexin-V-FITC PI stain by flow cytometry; type: functional; in short: as §1
[31] = species on record: Rattus norvegicus; assay: Effect on mitochondrial swelling in rat liver mitochondria assessed as complete collapse of electrical membrane potential at 50 uM; type: functional
[32] = system: HeLa; assay: Induction of apoptosis in human HeLa cells assessed as non apoptotic cell count at 50 uM treated for 24 hrs before Annexin-V-FITC PI staining by flow cytometry; type: functional; in short: as §1
[33] = system: HeLa; assay: Induction of apoptosis in human HeLa cells assessed as late stage apoptotic cell count at 50 uM treated for 48 hrs before Annexin-V-FITC PI staining by flow cytometry; type: functional; in short: as §1
[34] = system: HeLa; assay: Induction of apoptosis in human HeLa cells assessed as early stage apoptotic cell count at 50 uM using Annexin-V-FITC PI stain by flow cytometry; type: functional; in short: as §1

COc1ccc2c(c1)SCc1cnn(-c3ccccc3)c1-2
IC50 [1]: 17.2 µM
IC50 [2]: 12.5 µM
Activity [3]: inactive

COc1ccc(-n2cc3c(n2)-c2ccc(OC)cc2SC3)cc1
IC50 [1]: > 20 µM
IC50 [2]: > 20 µM

Clc1ccc2c(c1)SCc1cn[nH]c1-2
IC50 [1]: > 20 µM
IC50 [2]: > 20 µM

COc1ccc2c(c1)SCc1cn(-c3ccccc3)nc1-2
IC50 [1]: > 20 µM
IC50 [2]: > 20 µM

COc1ccc2c(c1)SCc1cnc(-c3ccccc3)nc1-2
IC50 [2]: 7.15 µM

COc1ccc2c(c1)SCc1cnn(-c3ccc(Cl)cc3)c1-2
Activity [4]: 28.2%
Activity [5]: 93.4%
Activity [6]: 39.4%
IC50 [1]: 6.7 µM
Activity [7]: inactive
Activity [8]: 2
Activity [9]: Active
Activity [10]: 5.4%
Activity [11]: 20%
Activity [12]: 0.6%
Activity [13]: 0.25 nmol
Activity [14]: 11.6%
Activity [15]: Active
Activity [16]: 19.7%
Activity [17]: inactive
Activity [18]: 8.5%
IC50 [2]: 3.8 µM
Activity [19]: inactive
Activity [20]: Active
Activity [21]: inactive
Activity [22]: Active
viability at 6 µM [23]: 64%
Activity [24]: inactive
Activity [25]: Active
Activity [26]: 40.9%
Activity [3]: inactive
Activity [27]: inactive
Activity [28]: inactive
Activity [29]: 0.55 nmol
Activity [30]: 1.2%
Activity [31]: inactive
Activity [32]: 46.7%
Activity [33]: 39%
Activity [34]: 4.8%

Clc1ccc2c(c1)SCc1cnn(-c3ccccc3)c1-2
IC50 [1]: > 20 µM
IC50 [2]: > 20 µM

Clc1ccc(-n2ncc3c2-c2ccc(Cl)cc2SC3)cc1
IC50 [1]: > 20 µM
IC50 [2]: > 20 µM

COc1ccc(-n2ncc3c2-c2ccc(OC)cc2SC3)cc1
IC50 [1]: 17.8 µM
IC50 [2]: 6.6 µM
Activity [3]: inactive

COc1ccc(-n2ncc3c2-c2ccc(Cl)cc2SC3)cc1
IC50 [1]: > 20 µM
IC50 [2]: > 20 µM

COc1ccc2c(c1)SCc1cn(-c3ccc(Cl)cc3)nc1-2
IC50 [1]: > 20 µM
IC50 [2]: > 20 µM

COc1ccc2c(c1)SCc1cn[nH]c1-2
IC50 [1]: > 20 µM
IC50 [2]: > 20 µM
